Reference: ChEMBL document CHEMBL4041520, “Novel pyrimidine-2,4-dione-1,2,3-triazole and furo[2,3-d]pyrimidine-2-one-1,2,3-triazole hybrids as potential anti-cancer agents: Synthesis, computational and X-ray analysis and biological evaluation” (Eur J Med Chem, 2017)

Tests used:
[1] = system: HeLa; assay: Antiproliferative activity against human HeLa cells after 72 hrs by MTT assay; type: functional, cell-based
Procedure, shortened: (§1)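 Monolayers grown in DMEM with 10% FBS and 2 mM L-glutamine at 37 °C, 5% CO2. Cells seeded at 5000 per well on day 0. Compounds added in five 10-fold dilutions (0.01–100 µM), DMSO ≤0.1%, for 72 h. MTT absorbance converted to percentage growth versus untreated wells. IC50 by linear regression of the dose-response curve; highest concentration reported when not reached. Quadruplicate points, three experiments.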

[2] = system: CFPAC-1; assay: Antiproliferative activity against human CFPAC-1 cells after 72 hrs by MTT assay; type: functional, cell-based; conditions: CFPAC-1, 72 h; procedure, shortened: as §1
[3] = system: WI-38; assay: Antiproliferative activity against human WI38 cells after 72 hrs by MTT assay; type: cell-based; conditions: WI-38, 72 h; procedure, shortened: as §1
[4] = system: SW-620; assay: Antiproliferative activity against human SW620 cells after 72 hrs by MTT assay; type: functional, cell-based; conditions: SW-620, 72 h; procedure, shortened: as §1
[5] = system: A549; assay: Antiproliferative activity against human A549 cells after 72 hrs by MTT assay; type: functional, cell-based; conditions: A549, 72 h; procedure, shortened: as §1
[6] = system: HepG2; assay: Antiproliferative activity against human HepG2 cells after 72 hrs by MTT assay; type: functional, cell-based; conditions: HepG2, 72 h; procedure, shortened: as §1
[7] = system: NIH3T3; assay: Antiproliferative activity against mouse NIH/3T3 cells after 72 hrs by MTT assay; type: cell-based; conditions: NIH3T3, 72 h; procedure, shortened: as §1

Compound	IC50 [1] [µM]	IC50 [2] [µM]	IC50 [3] [µM]	IC50 [4] [µM]	IC50 [5] [µM]	IC50 [6] [µM]	IC50 [7] [µM]
O=c1[nH]cc(F)c(=O)[nH]1 [FLUOROURACIL]	8.81	0.14	0.94	0.08	2.8	–	–
O=c1c(I)cn(Cc2cn(-c3ccccc3F)nn2)c(=O)n1Cc1cn(-c2ccccc2F)nn1	49.8	55.9	2.22	> 100	53.4	36.1	–
C#CCn1c(=O)c(I)cn(Cc2cn(-c3ccc(F)cc3)nn2)c1=O	4.5	4.21	< 0.01	6.63	3.06	5.11	–
CCCCCCC#Cc1c(CCCCCC)oc2nc(=O)n(Cc3cn(-c4ccc(Cl)cc4)nn3)cc12	> 100	> 100	> 100	> 100	> 100	> 100	–
O=c1nc2oc(CCCCl)cc2cn1Cc1cn(-c2ccc(Cl)cc2)nn1	60.2	> 100	72.5	> 100	52	89.8	–
O=c1[nH]c(=O)n(Cc2cn(-c3ccccc3F)nn2)cc1Br	93.9	> 100	–	≥ 100	> 100	> 100	59.3
CCCCCCc1cc2cn(Cc3cn(Cc4ccccc4)nn3)c(=O)nc2o1	59.4	67	62.8	93.5	51	68.7	–
CCCCCCC#Cc1c(CCCCCC)oc2nc(=O)n(Cc3cn(-c4ccc(F)cc4)nn3)cc12	> 100	> 100	> 100	> 100	> 100	> 100	–
O=c1nc2oc(C3CC3)cc2cn1Cc1cn(-c2ccc(Cl)cc2)nn1	> 100	> 100	> 100	> 100	61	> 100	–
CCCCCc1ccc(C#Cc2c(-c3ccc(CCCCC)cc3)oc3nc(=O)n(Cc4cn(-c5ccccc5F)nn4)cc23)cc1	9	> 100	7.34	57.1	38.6	72.5	–
O=c1nc2oc(C3CC3)c(C#CC3CC3)c2cn1Cc1cn(-c2ccc(Cl)cc2)nn1	16.1	35.4	3.15	36.9	39	39.2	–
O=c1nc2oc(C3CC3)c(C#CC3CC3)c2cn1Cc1cn(Cc2ccccc2)nn1	6.51	4.59	0.29	9.72	4.81	2.67	–
CCCCCCC#Cc1c(CCCCCC)oc2nc(=O)n(Cc3cn(Cc4ccccc4)nn3)cc12	23.4	27.3	23.4	32.6	21.9	25.8	–
O=c1nc2oc(CCCCl)c(C#CCCCCl)c2cn1Cc1cn(Cc2ccccc2)nn1	25.4	32.8	17.6	33.9	26.9	25.5	–
O=c1[nH]c(=O)n(Cc2cn(-c3ccc(F)cc3)nn2)cc1I	7.2	83.7	3.78	> 100	78.8	> 100	–
O=c1c(I)cn(Cc2cn(Cc3ccccc3)nn2)c(=O)n1Cc1cn(Cc2ccccc2)nn1	15.1	> 100	< 0.01	> 100	41.3	5.77	–
C#CCn1c(=O)c(I)cn(Cc2cn(-c3ccc(Cl)cc3)nn2)c1=O	4.74	5.53	0.04	18.3	4.69	13.1	–
O=c1nc2oc(CCCCl)cc2cn1Cc1cn(-c2ccc(F)cc2)nn1	6.99	6.49	< 0.01	> 100	68.4	14.6	–
O=c1nc2oc(CCCCl)c(C#CCCCCl)c2cn1Cc1cn(-c2ccc(F)cc2)nn1	41.8	95.8	0.07	69.6	39.4	36.9	–

Compound	IC50 [1] [µM]	IC50 [2] [µM]	IC50 [3] [µM]	IC50 [4] [µM]	IC50 [5] [µM]	IC50 [6] [µM]	IC50 [7] [µM]
CCCCCc1ccc(C#Cc2c(-c3ccc(CCCCC)cc3)oc3nc(=O)n(Cc4cn(Cc5ccccc5)nn4)cc23)cc1	73	> 100	2.65	> 100	> 100	> 100	–
O=c1[nH]c(=O)n(Cc2cn(-c3cc(Cl)cc(Cl)c3)nn2)cc1Br	8.42	5.51	–	9.87	80.7	7.66	1.16
O=c1nc2oc(CCCCl)cc2cn1Cc1cn(Cc2ccccc2)nn1	9.58	23.5	5.2	75.5	27.9	27.6	–
O=c1nc2oc(C3CC3)cc2cn1Cc1cn(Cc2ccccc2)nn1	50	48.5	29.7	54.7	45	49.1	–
O=c1c(I)cn(Cc2cn(-c3ccc(F)cc3)nn2)c(=O)n1Cc1cn(-c2ccc(F)cc2)nn1	41.9	51.2	< 0.01	94.8	78.7	53.5	–
C#CCn1c(=O)c(I)cn(Cc2cn(-c3ccccc3F)nn2)c1=O	> 100	> 100	0.16	> 100	56.2	> 100	–
CCCCCCc1cc2cn(Cc3cn(-c4ccccc4F)nn3)c(=O)nc2o1	> 100	> 100	69.2	> 100	> 100	> 100	–
O=c1nc2oc(C3CC3)c(C#CC3CC3)c2cn1Cc1cn(-c2ccccc2F)nn1	51.2	54.5	45.9	49.1	38.3	39.1	–
O=c1nc2oc(CCCCl)c(C#CCCCCl)c2cn1Cc1cn(-c2ccc(Cl)cc2)nn1	> 100	> 100	> 100	> 100	> 100	72.5	–
O=c1nc2oc(CCCCl)cc2cn1Cc1cn(-c2ccccc2F)nn1	66.5	81.8	76.5	> 100	69.8	79.8	–
O=c1[nH]c(=O)n(Cc2cn(-c3ccc(Cl)cc3)nn2)cc1I	6.79	77.2	< 0.01	34.6	50.6	> 100	–
O=c1c(I)cn(Cc2cn(-c3ccc(Cl)cc3)nn2)c(=O)n1Cc1cn(-c2ccc(Cl)cc2)nn1	96.5	> 100	0.03	> 100	71.1	> 100	–
O=c1c(Br)cn(Cc2cn(-c3cc(Cl)cc(Cl)c3)nn2)c(=O)n1Cc1cn(-c2cc(Cl)cc(Cl)c2)nn1	> 100	> 100	–	> 100	95.8	42.7	4.3
O=c1[nH]c(=O)n(Cc2cn(Cc3ccccc3)nn2)cc1I	> 100	> 100	55.2	> 100	> 100	> 100	–
O=c1[nH]c(=O)n(Cc2cn(-c3ccc(F)cc3)nn2)cc1Br	72.9	> 100	–	> 100	64	68.9	50.8
O=c1[nH]c(=O)n(Cc2cn(-c3ccccc3F)nn2)cc1I	> 100	> 100	73.1	> 100	95.1	> 100	–
O=c1[nH]c(=O)n(Cc2cn(-c3ccc(Cl)cc3)nn2)cc1Br	33.3	39.5	–	> 100	40.9	19.1	6.7
CCCCCc1ccc(C#Cc2c(-c3ccc(CCCCC)cc3)oc3nc(=O)n(Cc4cn(-c5ccc(Cl)cc5)nn4)cc23)cc1	> 100	> 100	> 100	> 100	> 100	> 100	–
